Screens: PubChem BioAssay, several laboratories
Only some compounds are listed: those with a hit (about 1.7% of all), similar ones and a draw of the others.
Pemphigus Ab inh – human desmoglein-3 autoantibody binding inhibition; P32926; DSG3-coupled beads, scFv-anti-DSG3-GFP binding, flow cytometry; hits give low values; binding (percent of control), % at 10 µM; 0.48% of 310,000 active; AID 588358;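 active means binding more than 3 SD below its plate's average and above zero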;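 further: hits lower antibody fragment binding to DSG3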
Target sequence (P32926 whole entry, looked up, the tested form may be a part): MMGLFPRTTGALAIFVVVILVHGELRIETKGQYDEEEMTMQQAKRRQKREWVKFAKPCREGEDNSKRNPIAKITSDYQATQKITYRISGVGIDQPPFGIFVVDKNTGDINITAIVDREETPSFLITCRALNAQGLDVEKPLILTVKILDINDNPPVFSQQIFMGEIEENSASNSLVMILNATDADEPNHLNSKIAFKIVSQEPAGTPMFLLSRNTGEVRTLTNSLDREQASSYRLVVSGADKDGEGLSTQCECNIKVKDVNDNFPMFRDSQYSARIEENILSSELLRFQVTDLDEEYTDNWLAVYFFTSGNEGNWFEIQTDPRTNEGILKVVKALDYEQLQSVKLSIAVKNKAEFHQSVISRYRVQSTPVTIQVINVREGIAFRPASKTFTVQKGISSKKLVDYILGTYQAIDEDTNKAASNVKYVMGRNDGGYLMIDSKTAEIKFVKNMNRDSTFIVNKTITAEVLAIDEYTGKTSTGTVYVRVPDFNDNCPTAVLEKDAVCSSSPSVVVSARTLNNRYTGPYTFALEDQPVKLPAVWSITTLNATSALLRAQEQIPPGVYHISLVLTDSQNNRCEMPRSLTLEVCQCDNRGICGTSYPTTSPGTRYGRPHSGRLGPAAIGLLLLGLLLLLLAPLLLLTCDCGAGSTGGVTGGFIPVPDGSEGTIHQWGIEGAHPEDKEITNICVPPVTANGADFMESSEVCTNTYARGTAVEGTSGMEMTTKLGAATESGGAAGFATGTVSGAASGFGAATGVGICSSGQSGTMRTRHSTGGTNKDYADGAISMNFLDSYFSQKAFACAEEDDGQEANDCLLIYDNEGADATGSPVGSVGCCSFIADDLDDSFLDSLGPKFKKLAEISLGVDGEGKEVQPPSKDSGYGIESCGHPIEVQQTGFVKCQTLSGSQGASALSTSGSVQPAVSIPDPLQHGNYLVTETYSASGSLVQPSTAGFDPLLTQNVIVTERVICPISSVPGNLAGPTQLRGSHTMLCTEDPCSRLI
Arr AP2 block – blocks beta-arrestin peptide binding to AP2 adaptin; FITC-arrestin peptide / GST-AP2 beads, flow cytometry; AP2 beta2 appendage carries R879A mutation; inhibition, % at 10 µM; 0.31% of 340,000 active;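 active means inhibition above a set limit, near 3 SD of compounds lacking own fluorescence, cut at about 54% in these data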;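 further: plate controls were DMSO wells for no effect and 5 µM unlabelled arrestin peptide for full effect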
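Measured by: flow cytometry, FL1 (488/535 nm); Material: AP2 appendage R879A on GSH beads; Evaluation: percent response; Timing: pre-incubation 12 min, peptide binding 1 h, room temperature; Also added: 50 nM FITC-arrestin peptide; Medium: PBS with 0.05% Tween 20 and 0.1% BSA.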
Neddyl block – blocks human cullin neddylation; inhibition, % at 25 µM; AID 651699; 0.58% of 360,000 active; P61081+Q13564; TR-FRET cullin neddylation, biochemical; in the data active means inhibition above about 36%
Efflux pump mplx – blocks antifungal efflux pumps in multiplex yeast assay. 0.44% of 330,000 active. inhibition, % at 10 µM. AID 485275. S. cerevisiae Candida pump triplex, Nile Red efflux;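 active means plate passing quality check with inhibition over a set limit, or well fluorescence over plate mean plus 4 SD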;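 further: Nile Red retained in pooled yeast measured as flow cytometry median fluorescence; 0% = buffer negative control and 100% = Enniatin B positive control; higher means more Nile Red kept so more efflux inhibition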
Cmpd fluor yeast – flagged as fluorescent in efflux inhibitor counter-screen; shares compounds with Efflux pump mplx; S. cerevisiae AD/pABC3, compound fluorescence, flow cytometry; fluorescence ratio to DMSO, % at 10 µM; 4% of 1,700 active;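 active means fluorescence ratio to DMSO above its plate's cutoff, the plate mean ratio plus 5 SD, cut at about 210% in these data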;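 further: unstained yeast with no Nile Red so the signal is compound autofluorescence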
CaMdr1 efflux inh – inhibitors of Candida albicans Mdr1 efflux pump. shares compounds with Efflux pump mplx. S. cerevisiae AD/CaMDR1, Nile Red efflux, flow cytometry. inhibition, % at 10 µM. 1% of 1,700 active. AID 588518; in the data active means inhibition above about 26%;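 further: 0% = DMSO vehicle and 100% = reference inhibitor; higher means more Nile Red retained so more efflux inhibition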
CaCdr2 efflux inh – blocks the Candida albicans Cdr2 efflux pump in yeast. shares compounds with Efflux pump mplx. 4% of 1,700 active. Nile Red retention ratio vs DMSO, % at 10 µM. S. cerevisiae AD/CaCDR2, Nile Red retention, flow cytometry; in the data active means Nile Red retention ratio vs DMSO above about 190%;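 further: higher ratio means more blocking of Cdr2 efflux of the dye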
Cdr1 pump inh – inhibitors of Candida albicans Cdr1 efflux pump; shares compounds with Efflux pump mplx; S. cerevisiae AD/CaCDR1, Nile Red efflux, flow cytometry; inhibition, % at 10 µM; 1% of 1,700 active; AID 588522;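 active means inhibition above the screen-wide mean plus twice its standard deviation, cut at about 32% in these data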
* = called active by the depositor; x = no result shown.

SMILES	Pemphigus Ab inh	Arr AP2 block	Neddyl block	Efflux pump mplx	Cmpd fluor yeast	CaMdr1 efflux inh	CaCdr2 efflux inh	Cdr1 pump inh
COc1ccc(CCNC(=O)C2CCN(S(=O)(=O)N3CCC4(CC3)OCCO4)CC2)cc1OC	78	1	1	1.3*	103	0	105	0
COC(=O)c1[nH]c2cccc(OC)c2c1NC(=O)CCN1CCC(C)CC1	110	-14	x	0	x	x	x	x
COc1ccc(-n2ncc3c(NCCN4CCOCC4)ncnc32)cc1	98	13	29	0	x	x	x	x
C/C(=N\Nc1nc(N)cc(Cl)n1)c1ccc(F)cc1	113	43	2	0.5*	100	0	101	0
COc1ccc(CC(=O)Nc2c3c(nn2C(C)(C)C)CS(=O)C3)cc1 (centres undefined)	97	18	5	1.8*	114	0	100	0
Cc1ccc(O)c(C(=O)CC(=O)c2ccccc2Cl)c1	102	-1	17	0.6*	89	0	89	0
CC(C)n1cc(/C=N/NC(=O)COc2cccc3cccnc23)c2ccccc21	90	-10	-1	3.1*	111	0	116	0
COC(=O)Cn1cc(/C=C/c2cc[n+](C)cc2)c2ccccc21	160	-10	-28	0	174	1	141	1
CC(=O)OCCC(NS(=O)(=O)OCC(Cl)(Cl)Cl)c1ccccc1 (centres undefined)	105	8	-15	0.7*	111	0	106	0
CC1=NN(c2nc3ccccc3[nH]2)C(=O)/C1=C/N(C)C	109	-40	10	2.4*	112	0	104	0
CCC1(c2ccccc2)NC(=O)N(CC(=O)N(C)Cc2ccccc2)C1=O (centres undefined)	106	14	1	1.1*	99	0	112	0
CCC(C)(C)NC(=O)C(c1ccccc1F)N(C(=O)c1ccn[nH]1)c1ccccc1 (centres undefined)	108	-5	-2	0.4*	93	0	108	0
Cc1ccc(/C=C2\CCC3=C2OC(N)=C(C#N)C3c2ccc(C)cc2)cc1 (centres undefined)	359	11	19	3.6*	118	0	125	0
O=C(NCCC1=CCCCC1)c1cc(COc2c(F)cccc2F)on1	105	-9	0	0	x	x	x	x
CCc1c(C)nc2cc(-c3cc(OC)cc(OC)c3)nn2c1N1CCN(CCN2CCOCC2)CC1	115	8	25	1.6*	82	0	89	0
O=C(Cn1nc(-c2ccccc2)c2ccccc2c1=O)NN1CCOCC1	107	41	-2	0	x	x	x	x
CCC(=O)N1CCc2cc(S(=O)(=O)CCC(=O)N3CCCC(C)C3)ccc21 (centres undefined)	x	-8	0	0	x	x	x	x
Cc1nc2scc(C)n2c(=O)c1S(=O)(=O)NCCc1ccc(Cl)cc1	x	8	4	0	x	x	x	x
COCC(C)n1c(=O)sc2ccccc2c1=O (centres undefined)	101	14	-2	0	x	x	x	x
Cc1ccc(-c2nc3cc(C)c(Br)c(C)n3c2Cc2ccccc2)cc1	x	x	-9	x	x	x	x	x
Cc1ccccc1CSc1nc2c(c(=O)[nH]1)CCC2	104	2	-9	5.9*	109	0	104	0
CCOc1ccc(/C=N/NC(=O)c2nnn(-c3nonc3N)c2COc2ccc(F)cc2)cc1	x	37	x	0	103	0	103	0
Cc1sc2ncnc(N/N=C/c3cccc(O)c3)c2c1C	98	-6	-12	0	x	x	x	x
CCc1ccc(C2C(C(=O)O)c3ccccc3C(=O)N2C)cc1 (centres undefined)	124	-18	0	1.9*	105	0	100	0
CC(=O)CC1(OC(C)=O)C(=O)N(C)c2ccccc21 (centres undefined)	95	3	-6	0	x	x	x	x
COC(=O)[C@H](Cc1c[nH]c2ccccc12)NC(=O)Nc1ccccc1OC	110	-13	-6	0	x	x	x	x
COc1ccc(/C=N/Nc2nnc(Cc3ccc(OC)c(OC)c3)c(=O)[nH]2)cc1OC	110	9	-3	0	x	x	x	x
